This is a sample that favours compounds with a hit; in the whole collection about 2.3% have one here.
MT1-MMP txn act: activates MT1-MMP transcription. hit rate 0.16% among 86,000. activation factor at 10 µM. HT1080 MT1-MMP promoter luciferase reporter, luminescence, overnight; active compounds read high. AID 750;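 active = activation factor of at least 2 for MT1-MMP transcription at 10 µM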
RORA act: activates the human nuclear receptor RORA. P35398. CHO-K1 Gal4-RORA LBD luciferase reporter, luminescence; percent increase over mock-subtracted basal signal. activation, % at 10 µM. hit rate 1.5% among 65,000. AID 560;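 active = activation above the mean of all tested compounds plus 3 SD, cut at about 49% in these data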
SF1 activator: activators of human nuclear receptor SF-1. Q13285. CHO-K1 Gal4-SF-1 LBD luciferase reporter; % increase over DMSO SF-1-specific signal. activation, % at 10 µM. hit rate 1.9% among 65,000;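 active = activation above the mean activation of all tested compounds plus 3 SD, cut at about 50% in these data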
Target sequence (Q13285 whole entry, looked up, the tested form may be a part): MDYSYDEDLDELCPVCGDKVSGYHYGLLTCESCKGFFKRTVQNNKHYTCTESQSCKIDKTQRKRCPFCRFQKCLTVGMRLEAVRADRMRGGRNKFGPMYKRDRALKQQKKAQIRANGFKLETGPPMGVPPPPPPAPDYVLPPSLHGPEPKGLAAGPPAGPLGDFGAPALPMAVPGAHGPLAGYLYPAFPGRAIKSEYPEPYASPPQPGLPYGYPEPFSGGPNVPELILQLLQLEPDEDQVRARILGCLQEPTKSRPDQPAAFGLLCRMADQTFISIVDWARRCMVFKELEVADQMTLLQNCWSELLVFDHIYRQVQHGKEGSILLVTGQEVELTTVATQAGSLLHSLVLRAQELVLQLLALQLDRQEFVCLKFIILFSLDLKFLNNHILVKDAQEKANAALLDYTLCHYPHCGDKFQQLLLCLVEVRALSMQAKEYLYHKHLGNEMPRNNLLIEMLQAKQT
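System: CHO-K1 cells with Gal4–hSF-1 LBD chimera plus Gal4-driven luciferase; quantity: 4,000 CHO-K1 cells per well; compound: one dose, 10 µM compound, 1% DMSO; times: 20 h compound treatment, 37 °C; measured by: SteadyLite luciferase luminescence; read-out: percent activation versus DMSO; benchmarks: DMSO and mock-transfected background; replicates: one test per compound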
MMP13 inh: MMP13 (human) collagenase inhibition; hit rate 0.07% among 65,000; MMP-13 fTHP FRET cleavage, Mca fluorescence; inhibition, % at 4 µM;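 active = inhibition above the mean of compound-free control plate wells plus 3 SD, cut at about 14% in these data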
WNV NS2B-NS3 inh: WNV NS2B-NS3 proteinase inhibition | P06935 | WNV NS2B-NS3 protease, fluorogenic substrate Ex360/Em465; active compounds read low | z-score (test concentration not listed) | hit rate 0.18% among 65,000 | AID 577; in the data active = z-score below about -3
Of the large screens only hits and unclear results are named; the others gave an inactive call.

COc1ccc(CNC(=O)c2noc3c2CCCCC3)cc1	none
Clc1ccc(-n2nnnc2-c2ccccc2)cc1	none
Cc1ccc(Cl)cc1NC(=O)CC1NCCNC1=O (stereo unspecified)	none (no result: RORA act, SF1 activator, MMP13 inh, WNV NS2B-NS3 inh)
Cc1ccc(C(=O)N2CCN(c3ccc(NC(=O)c4ccc(Br)o4)cc3)CC2)cc1	none (no result: RORA act, SF1 activator, MMP13 inh, WNV NS2B-NS3 inh)
O=C(Cn1nnc(-c2ccccc2F)n1)Nc1ccc2c(c1)OCO2	MMP13 inh 16
Cc1cccc(-n2ncc3c(NCCCN4CCCC4=O)ncnc32)c1	none (no result: RORA act, SF1 activator, MMP13 inh, WNV NS2B-NS3 inh)
CCN1C(=S)SC(=O)C1=C1C=C(C)N(Cc2ccco2)C(C)=C1	SF1 activator 53, MMP13 inh 19
COC(=O)c1ccc(C(NC(=O)OCc2ccccc2)/C(C)=C/[C@@H](C)C(=O)Nc2ccc(OC)cc2)cc1 (stereo partly specified)	none (no result: RORA act, SF1 activator, MMP13 inh, WNV NS2B-NS3 inh)
Cc1cc(C(=O)CSc2nnnn2C)c(C)n1-c1ccc2c(c1)OCCO2	SF1 activator 54
Cc1ccc2c(COC(=O)c3n[nH]c4ccccc34)cc(=O)oc2c1	none
CCC1=C2CC[C@H]3C(=O)N(CC(=O)OC)C(=O)[C@H]3[C@H]2[C@@]2(C)C(=O)N(CC3CC3)C(=O)N2C1=O	none (no result: RORA act, SF1 activator, MMP13 inh, WNV NS2B-NS3 inh)
CCOC(=O)C1=C(N)n2c(s/c(=C/c3ccco3)c2=O)=C(C(=O)OC)C1c1ccco1 (stereo unspecified)	MMP13 inh 14
Cc1nc2ccc(NC(=O)c3ccc(Cl)s3)cc2s1	RORA act 80, SF1 activator 76
CN1CCN(Cc2nc3c(c(=O)n(C)c(=O)n3C)n2CCc2ccccc2)CC1	none
CC(C)Nc1nc2n(c(=O)n1)CCN2C(C)C	none
Cc1cc(C(=O)CSc2nnc(-c3ccco3)o2)c(C)n1-c1ccc2c(c1)OCCO2	none
CCOC(=O)C1=C(C)NC(=O)C(C(N)=O)C1c1ccccc1 (stereo unspecified)	none
C=C(N(C)C)[C@]1(C)C[C@H]1[C@H](NC(=O)CNC(=O)OCc1ccccc1)c1ccccc1	none (no result: RORA act, SF1 activator, MMP13 inh, WNV NS2B-NS3 inh)
CCN(CC)S(=O)(=O)c1cccc(-c2nc3n(n2)Cc2ccccc2-3)c1	SF1 activator 61
S=C(c1ccc2c(c1)OCO2)N1CCCC1	none
O=C(Nc1ccccc1)N1CCC(c2ccccc2)C1 (stereo unspecified)	SF1 activator 68
CCC1=C2CC[C@H]3C(=O)N(c4ccccc4)C(=O)[C@H]3[C@H]2[C@@]2(Cc3ccccc3)C(=NCCc3c[nH]c4ccccc34)OC(=O)N2C1=O	none (no result: RORA act, SF1 activator, MMP13 inh, WNV NS2B-NS3 inh)
CN1CCN(C(=O)c2cccc(COc3cc(Cl)ccc3Cl)c2)CC1	SF1 activator 69
COCCN1Cc2cccc(C(=O)Nc3cccnc3)c2C1=O	none
C/C(=N\O)c1ccc2c3ccccc3n(C)c2c1	SF1 activator 54
N#Cc1c(/N=C/c2ccc(Br)s2)sc2c1CCC2	MT1-MMP txn act 2 (no result: RORA act, SF1 activator, MMP13 inh, WNV NS2B-NS3 inh)
O=C(c1cccs1)N1CCC(c2ccccc2)C1 (stereo unspecified)	RORA act 49
Cc1nc2ccc(NC(=O)c3ccc(Cl)c(NC(=O)c4cccs4)c3)cc2s1	none (no result: RORA act, SF1 activator, MMP13 inh, WNV NS2B-NS3 inh)
Cc1cc(C)c(N2CCN(S(=O)(=O)N3CCCCCC3)CC2)c(C)c1	none
O=C1CCCN1CCCNc1ncnc2c1cnn2-c1ccc(Cl)cc1	RORA act 69
CC(/C=C/c1ccccc1)NC(N)=O (stereo unspecified)	none
Cc1ccc(-c2noc(C3CCCN(C(=O)c4ccccc4)C3)n2)o1 (stereo unspecified)	RORA act 50
COc1ccccc1C1CC(c2cccs2)=Nc2ccccc2S1 (stereo unspecified)	MT1-MMP txn act 2.1 (no result: RORA act, SF1 activator, MMP13 inh, WNV NS2B-NS3 inh)
O=C(COc1ccc(F)cc1)N1CCC(c2ccccc2)C1 (stereo unspecified)	MT1-MMP txn act 2.1 (no result: RORA act, SF1 activator, MMP13 inh, WNV NS2B-NS3 inh)
Cc1nc2ccc(NC(=O)Cc3cccs3)cc2s1	RORA act 53, SF1 activator 80
COc1ccc(-n2ncc3c(NCc4ccco4)ncnc32)cc1	RORA act 62, SF1 activator 69
Cc1ccc2nc(-c3ccc(NC(=O)c4ccco4)cc3)[nH]c2c1	SF1 activator 50
Cc1cc(C)cc(OCC(=O)OCC(=O)c2c(N)n(C)c(=O)n(C)c2=O)c1	none (no result: RORA act, SF1 activator, MMP13 inh, WNV NS2B-NS3 inh)
O=C1C(Cl)=C(NC2CCc3ccccc32)C(=O)c2ncccc21 (stereo unspecified)	none (no result: RORA act, SF1 activator, MMP13 inh, WNV NS2B-NS3 inh)
N#CC1=C(N)NC(SCC(=O)Nc2ccccc2)=C(C#N)C12CCCC2	none (no result: MT1-MMP txn act, RORA act, SF1 activator, MMP13 inh)
CCc1nnc(NC(=O)c2ccc(COc3ccc(C)cc3)o2)s1	SF1 activator 52
c1ccc(-n2ncc3c(NCc4cccs4)ncnc32)cc1	SF1 activator 51
COc1cccc2cc(-c3cn4cccc(C)c4n3)c(=O)oc12	SF1 activator 53
Cc1nc(NC(=O)c2ccccc2)sc1-c1csc(N)n1	RORA act 81
CCN1C(=S)SC(=O)C1=C1C=C(C)OC(C)=C1	none

Source: PubChem BioAssay
